Reference: ChEMBL document CHEMBL5244266, “Nitrogen-containing naringenin derivatives for reversing multidrug resistance in cancer” (Bioorg Med Chem, 2020)

Tests used:
L5178Y [1] = assay: Cytotoxicity against multi-drug resistant mouse L5178Y cells transfected with ABCB1 gene assessed as inhibition of cell growth incubated for 24 hrs by MTT assay; format: functional, cell-based
In short: (§1)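 L5178Y parental and human ABCB1 retrovirus-transfected lines were grown in McCoy's 5A with 10% heat-inactivated horse serum, and the MDR line was kept under colchicine 60 ng/mL. Cells were seeded at 1×10^4/well and given 2-fold dilutions from 100 μM maximum, in duplicate, for 24 h. MTT was added for 4 h, then SDS/HCl overnight at 37 °C, with OD read at 550 nm (ref 630 nm). Growth inhibition was computed against cell and medium controls, and IC50 came from curve fitting (mean ± SD).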

L5178Y [2] = assay: Cytotoxicity against parental mouse L5178Y cells assessed as inhibition of cell growth incubated for 24 hrs by MTT assay; format: functional, cell-based; in short: as §1
L5178Y [3] = assay: (§2) Modulation of P-glycoprotein mediated Rhodamine-123 efflux in multi-drug resistant mouse L5178Y cells tranfected with ABCB1 gene assessed as fluorescence activity ratio at 2 uM preincubated for 10 mins followed by rhodamine-123 addition and measured after 20 mins by flow cytometric analysis (reference value: 1.01); format: cell-based; details: filed as modulator, time 30.0 min
In short: (§3)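 Cells were held in serum-free McCoy's 5A with compound at 2.0 or 20 μM, verapamil 20 μM as positive control and DMSO 2% as solvent control, for 10 min at room temperature. R123 was then added (5.2 μM final) for 20 min at 37 °C, followed by two washes into PBS and flow cytometry (FL-1 mean fluorescence). FAR = (MDR treated/untreated FL-1) divided by (PAR treated/untreated FL-1).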

L5178Y [4] = assay: as §2, with “ratio by measuring fold change” for “ratio”, “relative to verapamil” for “(reference value: 1.01)”; format: cell-based; details: filed as modulator, time 30.0 min; in short: as §3
L5178Y [5] = assay: as §2, with “ratio by measuring fold change” for “ratio”, “at 20” for “at 2”, “analysis relative to verapamil” for “analysis (reference value: 1.01)”; format: cell-based; details: filed as modulator, time 30.0 min; in short: as §3
L5178Y [6] = assay: Synergistic cytotoxicity against multi-drug resistant mouse L5178Y cells transfected with ABCB1 gene assessed as combination index measured after 48 hrs in the presence of doxorubicin by MTT assay; format: functional
In short: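 This was a fixed-ratio checkerboard in L5178Y-MDR cells, with doxorubicin diluted from 14.7 to 0.1 μM against serial dilutions of the modulator. Cells were seeded at 2×10^5/mL, incubated 48 h, and read by MTT. Each curve was fitted linearly to the Chou–Talalay median-effect equation, keeping only fits with r > 0.90. CI at 50% inhibition is given as the mean ± SD of three CI values from different drug ratios.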

SMILES: O=C(Cc1c[nH]c2ccccc12)N/N=C1\C[C@@H](c2ccc(O)cc2)Oc2cc(O)cc(O)c21
- IC50 (L5178Y [1]): ≥ 11.3 µM
- IC50 (L5178Y [2]): ≥ 11.3 µM
- Ratio (L5178Y [3]): 1

SMILES: COc1cc(O)c2c(c1)O[C@H](c1ccc(O)cc1)C/C2=N\NC(=O)Cc1c[nH]c2ccccc12
- IC50 (L5178Y [1]): ≥ 11.3 µM
- IC50 (L5178Y [2]): ≥ 11.3 µM
- Ratio (L5178Y [3]): 1.12

SMILES: COc1cc(O)c2c(c1)O[C@H](c1ccc(OCC(O)CNC3CCN(Cc4ccccc4)CC3)cc1)CC2=O (some centres not stated)
- IC50 (L5178Y [1]): ≥ 11.3 µM
- fold change (FC) (L5178Y [4]): 2
- fold change (FC) (L5178Y [5]): 6
- CI (L5178Y [6]): 0.108
- IC50 (L5178Y [2]): ≥ 11.3 µM
- Ratio (L5178Y [3]): 18.7

SMILES: COc1ccc([C@@H]2C/C(=N\Nc3ccc(Br)cn3)c3c(O)cc(OC)cc3O2)cc1
- IC50 (L5178Y [1]): 10.7 µM
- IC50 (L5178Y [2]): 8 µM
- Ratio (L5178Y [3]): 10.7

SMILES: CN(C)C(=S)N/N=C1\C[C@@H](c2ccc(O)cc2)Oc2cc(O)cc(O)c21
- IC50 (L5178Y [1]): ≥ 11.3 µM
- IC50 (L5178Y [2]): ≥ 11.3 µM
- Ratio (L5178Y [3]): 2.17

SMILES: COc1cc(O)c2c(c1)O[C@H](c1ccc(O)cc1)C/C2=N\NC(=O)OCc1ccccc1
- IC50 (L5178Y [1]): ≥ 11.3 µM
- fold change (FC) (L5178Y [5]): 7
- CI (L5178Y [6]): 0.638
- IC50 (L5178Y [2]): ≥ 11.3 µM
- Ratio (L5178Y [3]): 4.14

SMILES: COc1cc(O)c2c(c1)O[C@H](c1ccc(O)cc1)C/C2=N\NC(=O)c1ccco1
- IC50 (L5178Y [1]): ≥ 11.3 µM
- IC50 (L5178Y [2]): ≥ 11.3 µM
- Ratio (L5178Y [3]): 1.28

SMILES: O=C(N/N=C1\C[C@@H](c2ccc(O)cc2)Oc2cc(O)cc(O)c21)c1ccco1 (stereo in doubt)
- IC50 (L5178Y [1]): ≥ 11.3 µM
- IC50 (L5178Y [2]): ≥ 11.3 µM
- Ratio (L5178Y [3]): 0.86

SMILES: O=C(N/N=C1\C[C@@H](c2ccc(O)cc2)Oc2cc(O)cc(O)c21)c1cccs1 (stereo in doubt)
- IC50 (L5178Y [1]): ≥ 11.3 µM
- IC50 (L5178Y [2]): ≥ 11.3 µM
- Ratio (L5178Y [3]): 0.92

SMILES: COc1cc(O)c2c(c1)O[C@H](c1ccc(OCC3CO3)cc1)CC2=O (some centres not stated)
- IC50 (L5178Y [1]): ≥ 11.3 µM
- IC50 (L5178Y [2]): ≥ 11.3 µM
- Ratio (L5178Y [3]): 1.17

SMILES: COc1cc(O)c2c(c1)O[C@H](c1ccc(OCC(O)CSc3ccccc3)cc1)CC2=O (some centres not stated)
- IC50 (L5178Y [1]): ≥ 11.3 µM
- IC50 (L5178Y [2]): ≥ 11.3 µM
- Ratio (L5178Y [3]): 0.92

SMILES: COc1cc(O)c2c(c1)O[C@H](c1ccc(O)cc1)C/C2=N\NC(=O)c1ccc(N)cc1
- IC50 (L5178Y [1]): ≥ 11.3 µM
- IC50 (L5178Y [2]): ≥ 11.3 µM
- Ratio (L5178Y [3]): 0.96

SMILES: COc1cc(O)c2c(c1)O[C@H](c1ccc(O)cc1)C/C2=N\N
- IC50 (L5178Y [1]): ≥ 11.3 µM
- IC50 (L5178Y [2]): ≥ 11.3 µM
- Ratio (L5178Y [3]): 1.26

SMILES: COc1ccc([C@@H]2C/C(=N\N)c3c(O)cc(OC)cc3O2)cc1
- IC50 (L5178Y [1]): ≥ 11.3 µM
- IC50 (L5178Y [2]): ≥ 11.3 µM
- Ratio (L5178Y [3]): 0.85

SMILES: CCN(CC)CC(O)COc1ccc([C@@H]2CC(=O)c3c(O)cc(OC)cc3O2)cc1 (some centres not stated)
- IC50 (L5178Y [1]): ≥ 11.3 µM
- IC50 (L5178Y [2]): ≥ 11.3 µM
- Ratio (L5178Y [3]): 4.06

SMILES: COc1cc(O)c2c(c1)O[C@H](c1ccc(OCC(O)CCl)cc1)CC2=O (some centres not stated)
- IC50 (L5178Y [1]): ≥ 11.3 µM
- IC50 (L5178Y [2]): ≥ 11.3 µM
- Ratio (L5178Y [3]): 1.33

SMILES: COc1cc(O)c2c(c1)O[C@H](c1ccc(OCC(O)Cc3c[nH]c4ccccc34)cc1)CC2=O (some centres not stated)
- IC50 (L5178Y [1]): ≥ 11.3 µM
- IC50 (L5178Y [2]): ≥ 11.3 µM
- Ratio (L5178Y [3]): 0.86

SMILES: Oc1ccc([C@@H]2C/C(=N\N=C\c3c[nH]c4ccccc34)c3c(O)cc(O)cc3O2)cc1
- IC50 (L5178Y [1]): ≥ 11.3 µM
- IC50 (L5178Y [2]): ≥ 11.3 µM
- Ratio (L5178Y [3]): 0.95

SMILES: COc1cc(O)c2c(c1)O[C@H](c1ccc(O)cc1)C/C2=N\Nc1ccc(Br)cn1
- IC50 (L5178Y [1]): 12.7 µM
- IC50 (L5178Y [2]): 4.3 µM
- Ratio (L5178Y [3]): 2.1
